Screening results (PubChem BioAssay)
CAL PDZ FP-1: CAL PDZ (human) peptide binding inhibition; purified CAL PDZ, TMR-peptide fluorescence polarization, 1 h; inhibition, % at 24.9 µM; 300,000 tested, 0.92% active; AID 602252;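 active = mean inhibition of at least 30% with at least half of replicates also reaching 30%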
CAL PDZ FP-2: inhibitors of human CAL PDZ peptide binding; Q9HD26; 330,000 tested, 0.02% active; inhibition, % at 20 µM; purified CAL PDZ, TMR-peptide fluorescence polarization, 1 h; AID 504414;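 active = highest replicate inhibition of at least 40%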
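Test system: tagged CAL PDZ domain / Buffer or medium: sodium phosphate/NaCl buffer pH 7.4 with TCEP, IgG, Thesit / Reagent: TMR-labelled reporter peptide T*-PRC34 bound in PDZ groove / Compound dosing: single point, 20 µM / Schedule: 1 h incubation at room temperature before polarization reading / Technique: fluorescence polarization (mP) / Benchmarks: unlabelled peptide, DMSO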
Tb MetRS inh: blocks T. brucei methionyl-tRNA synthetase activity; purified T. brucei MetRS, ATP depletion, Kinase-Glo luminescence; inhibition, % at 11.9 µM; 360,000 tested, 0.4% active; AID 624268;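 active = inhibition above a per-plate cutoff of the control wells' mean inhibition plus 3 SD, cut at about 5.5% in these data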
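System: purified T. brucei MetRS enzyme / Detection: Kinase-Glo luciferase luminescence reporting remaining unconsumed ATP / Medium: HEPES buffer with MgCl2, KCl, DTT, spermine, BSA, pyrophosphatase / Replication: singlicate, one well per compound / Evaluation: percent inhibition relative to median high and low control wells / Schedule: 2 h aminoacylation at 25 °C after 15 min preincubation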
PvdQ inh: P. aeruginosa PvdQ acylase inhibition; purified PvdQ acylase, fluorescence plate reader; inhibition, % at 10 µM; 340,000 tested, 0.063% active; AID 488965; in the data active = inhibition above about 30%, passing the limit was not always enough
CDK5 inh: inhibitors of human CDK5/p35 kinase; Recombinant CDK5/p35, ADP-Glo luminescence, 60 min; inhibition, % at 10 µM; 330,000 tested, 0.01% active;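 active = highest replicate inhibition of at least 50% and at least 75% of replicates reaching 50%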
DYRK1A inh: Dyrk1A (rat) kinase inhibition; Q63470; ADP-Glo luminescence, NFATc1 peptide; inhibition, % at 12.5 µM; 310,000 tested, 0.43% active; AID 504441; in the data active = inhibition above about 50%
A number is an active result; - = inactive; . = no result shown; + = active, no number. Only some compounds are listed: those with a hit (about 1.4% of all), similar ones and a draw of the others.

SMILES	CAL PDZ FP-1	CAL PDZ FP-2	Tb MetRS inh	PvdQ inh	CDK5 inh	DYRK1A inh
CCN(CC)CCn1c(=S)[nH]c2ccccc2c1=O	-	-	-	-	-	-
CCC(=O)N1CCCc2cc(S(=O)(=O)N3CCN(C4CCCCC4)CC3)ccc21	41.8	.	-	-	-	-
COc1ccc([C@H]2C[C@H](O)[C@@H](n3cc(COC(=O)c4ccccc4)nn3)CN2CC2CCCCC2)cc1	.	.	-	.	.	.
O=C(OC1CC2CC1[C@H]1CCCCN1C2=O)N1CCC(c2ccccc2)CC1 (stereo partly specified)	.	.	-	.	.	.
CCCCCCCCN1C(=O)[C@H](CC(=O)NCCCOCCCC)C[C@@]2(C(=O)OC)CC(C)(C)CC=C12	.	.	-	.	.	.
CC(=O)C[C@H]1SC[C@@H](C(C)C)N1S(=O)(=O)c1ccc(C)cc1	.	.	-	.	.	.
CCCNC(=O)C1CCC(CNS(=O)(=O)c2ccc3c(c2)CC(C)N3C(C)=O)CC1 (stereo unspecified)	82	-	-	-	-	-
COc1cc([N+](=O)[O-])ccc1NC(=O)NCC1CCN(Cc2ccc(Cl)cc2)CC1	46	.	-	-	-	-
Cc1ccc(NC(=O)COC(=O)CN2CCCCCC2=O)cc1C	-	-	-	-	-	-
Cc1ccc(F)c(S(=O)(=O)NC(=O)C2(C)CCN2C(=O)Cc2ccccc2)c1 (stereo unspecified)	.	.	-	.	.	.
COc1cc(-c2onc3ccc(Br)cc23)cc(OC)c1OC	-	-	-	-	-	-
Cc1cc2nc(SC(C)C(=O)O)[nH]c2cc1C (stereo unspecified)	+	-	-	-	-	-
Cc1[nH]c2ccccc2c1C(=O)C(=O)NCCCn1ccnc1	-	-	-	-	-	.
COc1ccc(NC(=O)c2ccc(CNS(=O)(=O)c3cccc(OC)c3)cc2)cc1	38	-	-	-	-	-
COc1ccccc1NC(=O)CNC(c1ccccc1)c1ccccc1	33	-	-	-	-	-
COc1cccc(C(NC(C)=O)c2nc(-c3cccc(O)c3)cs2)c1 (stereo unspecified)	.	.	-	.	.	.
NC(=O)NCC(=O)N1CCC(C(O)(c2ccccc2)c2ccccc2)CC1	79	-	-	-	-	-
CCC(C)NC(=O)C1CCN(c2nc(OC)nc(OC)n2)CC1 (stereo unspecified)	-	-	-	-	-	-
CC(NC(=S)NC(=O)c1ccccc1Br)c1ccccc1 (stereo unspecified)	77	.	-	-	-	-
COc1cc(OC)cc(C2=Cc3ccccc3C(CC(=O)c3ccco3)N2c2ccc(-c3cncnc3)cc2)c1 (stereo unspecified)	.	.	-	.	.	.
OC[C@@H]1CN(Cc2ccc(Cl)cc2)C[C@H](n2cnc3c(NCc4ccc(F)cc4)ncnc32)O1	.	.	-	.	.	.
CCc1nc2c(OCc3ccc(F)c(F)c3)cccn2c1N(C)C(=O)c1ccncc1	.	.	-	.	.	.
C[C@H](NC(=O)N1CCn2c1nc1ccccc12)C(=O)N1CCCCC1	42	-	-	-	-	-
Cc1cc(C)nc(N(C#N)Cc2cccc([N+](=O)[O-])c2)n1	46	-	-	36	-	-
COC(=O)[C@]12CCCCC=C1N(CCc1ccc(OC)c(OC)c1)C(=O)[C@H](CC(=O)NCc1cccc(C(F)(F)F)c1)C2	.	.	-	.	.	.
SMILES	CAL PDZ FP-1	CAL PDZ FP-2	Tb MetRS inh	PvdQ inh	CDK5 inh	DYRK1A inh
CN(C)S(=O)(=O)c1cccc(COc2ncnc3c(Cl)cc(Cl)cc23)c1	56	-	-	-	-	-
Cc1ccc(N2CCN(C(=O)C(=O)c3ccc4c(c3)OCO4)CC2)cc1	.	.	-	.	.	.
CCOC(=O)C1Cc2c([nH]c3ccccc23)C(C)N1 (stereo unspecified)	-	-	-	-	-	-
CNC(=O)c1cc2cc(OC)ccc2n1CCN(C)C	47	.	-	-	-	-
COC(=O)C1(C(F)(F)F)N=C(N(C)C)OC(N(C)C)=N1	42	-	-	-	-	-
CN(C)c1ccc(CC(=O)N2CCCCC2c2cc(C(=O)Nc3cccc4c3CCCC4)no2)cc1 (stereo unspecified)	.	.	-	.	.	.
COC1=CC(C)C2CC3OC(O)CC4C(C)=C(OC)C(=O)C(C2(C)C1=O)C34C (stereo unspecified)	.	.	-	.	.	.
COc1cc(C(=O)NC(=S)Nc2ccc(Cl)c(C(=O)O)c2)cc(OC)c1OC	40	.	-	-	-	-
COc1ccc(Nc2nccc(-c3ccc(C#N)cc3)n2)cc1	-	-	-	-	55	-
